These results are taken from ChEMBL document CHEMBL5331128, “Alicyclic Ring Size Variation of 4-Phenyl-2-naphthoic Acid Derivatives as P2Y14 Receptor Antagonists” (J Med Chem, 2023).

Data set [1] has as its target T1, P2Y purinoceptor 14 (Homo sapiens, UniProt Q15391).
T1 sequence (Q15391 whole entry): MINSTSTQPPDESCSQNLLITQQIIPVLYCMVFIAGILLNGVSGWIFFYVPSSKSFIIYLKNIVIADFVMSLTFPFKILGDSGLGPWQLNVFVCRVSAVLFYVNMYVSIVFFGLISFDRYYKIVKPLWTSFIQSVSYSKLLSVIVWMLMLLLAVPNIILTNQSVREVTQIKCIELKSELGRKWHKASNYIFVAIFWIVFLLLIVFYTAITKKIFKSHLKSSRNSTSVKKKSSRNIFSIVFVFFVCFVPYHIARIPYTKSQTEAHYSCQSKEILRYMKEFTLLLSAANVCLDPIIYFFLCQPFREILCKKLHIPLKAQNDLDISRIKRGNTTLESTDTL
In words: Displacement of fluorescent tracer 4-(4-(1-(4-(1-(6-(3-carboxylato-4-(3-iminio-3H-xanthen-9-yl)benzamido)hexyl)-4,5-dihydro-1H-pyrrol-3-yl)butyl)piperidin-1-ium-4-yl)phenyl)-7-(4-(trifluoromethyl)phenyl)-2-naphthoate from human P2Y14R stably expressed in CHO cells assessed as inhibition constant by flow cytometry. The class given is cell-based. Put shortly: (§1)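 Whole-cell competitive binding: CHO cells expressing hP2Y14R (or HEK-293 cells expressing mP2Y14R) incubated with AlexaFluor488-labelled antagonist tracer at 20 nM.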

A short description of data set [2]: Lipophilicity, log D of compound at pH 7.4 incubated for 20 hrs by HPLC analysis. The class given is physicochemical. Particulars: buffer.
Data set [3] deals with T1, P2Y purinoceptor 14. In words: Displacement of fluorescent tracer 4-(4-(1-(4-(1-(6-(3-carboxylato-4-(3-iminio-3H-xanthen-9-yl)benzamido)hexyl)-4,5-dihydro-1H-pyrrol-3-yl)butyl)piperidin-1-ium-4-yl)phenyl)-7-(4-(trifluoromethyl)phenyl)-2-naphthoate from human P2Y14R stably expressed in CHO cells by flow cytometry. The class given is cell-based. Put shortly:
as §1
For orientation: Flow cytometry measures light scatter and fluorescence of single cells or particles in a stream.

For data set [4], the target named is T2, P2Y purinoceptor 14 (Mus musculus, UniProt Q9ESG6).
T2 sequence (Q9ESG6 whole entry): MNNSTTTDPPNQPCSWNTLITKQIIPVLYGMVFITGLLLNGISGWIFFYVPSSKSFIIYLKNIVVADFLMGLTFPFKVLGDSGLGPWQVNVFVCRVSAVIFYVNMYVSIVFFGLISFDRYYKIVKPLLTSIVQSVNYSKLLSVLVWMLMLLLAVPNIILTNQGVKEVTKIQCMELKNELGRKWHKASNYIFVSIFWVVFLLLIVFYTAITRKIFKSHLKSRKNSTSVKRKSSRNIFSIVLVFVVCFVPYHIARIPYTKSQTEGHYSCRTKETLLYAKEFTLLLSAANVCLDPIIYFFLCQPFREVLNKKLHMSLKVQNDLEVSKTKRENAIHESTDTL
In words: Displacement of fluorescent tracer 4-(4-(1-(4-(1-(6-(3-carboxylato-4-(3-iminio-3H-xanthen-9-yl)benzamido)hexyl)-4,5-dihydro-1H-pyrrol-3-yl)butyl)piperidin-1-ium-4-yl)phenyl)-7-(4-(trifluoromethyl)phenyl)-2-naphthoate from mouse P2Y14R stably expressed in human HEK293 cells by flow cytometry. The class given is cell-based. The procedure, abridged:
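Whole-cell competitive binding: CHO cells expressing hP2Y14R (or HEK-293 cells expressing mP2Y14R) incubated with AlexaFluor488-labelled antagonist tracer at 20 nM. […] Ki derived by dividing IC50 by 1.72.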

Data set [5] can be described thus: Selectivity ratio, ratio of IC50 for displacement of fluorescent tracer 4-(4-(1-(4-(1-(6-(3-carboxylato-4-(3-iminio-3H-xanthen-9-yl)benzamido)hexyl)-4,5-dihydro-1H-pyrrol-3-yl)butyl)piperidin-1-ium-4-yl)phenyl)-7-(4-(trifluoromethyl)phenyl)-2-naphthoate from mouse P2Y14R stably expressed in human HEK293 cells to IC50 for displacement of fluorescent tracer 4-(4-(1-(4-(1-(6-(3-carboxylato-4-(3-iminio-3H-xanthen-9-yl)benzamido)hexyl)-4,5-dihydro-1H-pyrrol-3-yl)butyl)piperidin-1-ium-4-yl)phenyl)-7-(4-(trifluoromethyl)phenyl)-2-naphthoate from human P2Y14R stably expressed in CHO cells. The class given is cell-based.

Data set [6] deals with Mus musculus. The experiment in a line: Antiallodynic activity in CCI surgery neuropathic pain Hsd:ICR mouse model assessed as reversal of mechano-allodynia by measuring paw withdrawal threshold at 10 micromol/kg,po and measured upto 6 hrs by von frey test. Particulars: dose 10.0 µmol/kg. The class given is functional, organism-based. The procedure, abridged: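 CCI neuropathic pain in adult male CD-1 mice. Single oral gavage dose of 10 μmol/kg on day 7 post-surgery. Vehicle 5% DMSO + 10% (Kolliphor HS 15:DMSO 5:95) in 0.5% methylcellulose, 0.2 mL. Von Frey paw withdrawal threshold on both hindpaws. Mean ± SD; two-way ANOVA with Dunnett's test.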

Data set [7] deals with Mus musculus. The experiment in a line: Antiallodynic activity in CCI surgery neuropathic pain Hsd:ICR mouse model assessed as reversal of mechano-allodynia by measuring paw withdrawal threshold at 10 micromol/kg,ip and measured upto 5 days by von frey test. The class given is functional, organism-based. The conditions noted are these: dose 10.0 µmol/kg, time <= 5.0 day. Put shortly:
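CCI neuropathic pain in adult male Hsd:ICR (CD-1) mice (20–30 g). Single i.p. injection on day 7 after sciatic nerve constriction, at peak pain. Vehicle 10% (Kolliphor HS 15:DMSO 5:95) in saline, 0.2 mL. Paw withdrawal threshold by von Frey filaments on ipsilateral and contralateral hindpaws. Mean ± SD; two-way ANOVA with Dunnett's test versus day 0 and day 7.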

Data set [8] concerns Mus musculus. The experiment in a line: Anti-asthmatic activity against OVA/Aspergillus-sensitized protease-mediated C57BL/6J mouse model allergic asthma assessed as reduction in airway eosinophilia in BAL fluid at 10 mg/kg,ip followed by 0.5 hrs OVA challenge and measured after 48 hrs. The class given is functional, organism-based. The conditions noted are these: time 48.5 hrs.

The test system of data set [9] is Mus musculus. In words: Anti-asthmatic activity against OVA/Aspergillus-sensitized protease-mediated C57BL/6J mouse model allergic asthma assessed as reduction in macrophages in BAL fluid at 10 mg/kg,ip followed by 0.5 hrs OVA challenge and measured after 48 hrs. The class given is functional, organism-based. Particulars: time 48.5 hrs.
The test system of data set [10] is Mus musculus. In words: Anti-asthmatic activity against OVA/Aspergillus-sensitized protease-mediated C57BL/6J mouse model allergic asthma assessed as reduction in lymphocytes in BAL fluid at 10 mg/kg,ip followed by 0.5 hrs OVA challenge and measured after 48 hrs. The class given is functional, organism-based. The conditions noted are these: time 48.5 hrs.
Data set [11] deals with Mus musculus. The experiment in a line: Anti-asthmatic activity against OVA/Aspergillus-sensitized protease-mediated C57BL/6J mouse model allergic asthma assessed as reduction in neutrophils in BAL fluid at 10 mg/kg,ip followed by 0.5 hrs OVA challenge and measured after 48 hrs. The class given is functional, organism-based. The conditions noted are these: time 48.5 hrs.

The source made the active and inactive calls.

Turning to `O=C(O)c1cc(-c2ccc(/C3=C/CCNCCC3)cc2)c2ccc(-c3ccc(C(F)(F)F)cc3)cc2c1`, the Ki (usually the dissociation constant of the complex between target and ligand, obtained from inhibition or displacement) on P2Y purinoceptor 14 [1] turned out to be 34 nM. Also, in data set [2], the logD – broadly, lipophilicity at a set pH, counting ionised and neutral species – at 20 h was 2.9. Moreover, the IC50 (commonly the midpoint of a concentration-inhibition curve) on P2Y purinoceptor 14 [3] worked out at 58.4 nM.
Take `O=C(O)c1cc(-c2ccc(C3CCCNCCC3)cc2)c2ccc(-c3ccc(C(F)(F)F)cc3)cc2c1`: the results for the IC50 at P2Y purinoceptor 14 [4] and at P2Y purinoceptor 14 [3] were 11.6 nM and 18.5 nM, respectively. Besides, the Ratio IC50 in data set [5] turned out to be 0.627. Besides, the Ki on P2Y purinoceptor 14 [1] amounted to 10.8 nM. Also, in [2], the logD at 20 h worked out at 2.5.
For `O=C(O)c1cc(-c2ccc(C3CNC3)cc2)c2ccc(-c3ccc(C(F)(F)F)cc3)cc2c1`, the Ki on P2Y purinoceptor 14 [1] amounted to 38.3 nM. In addition, in data set [2], the logD at 20 h came to 1.4.
Regarding `O=C(O)c1cc(-c2ccc(C3C[C@H]4CNC[C@@H]4C3)cc2)c2ccc(-c3ccc(C(F)(F)F)cc3)cc2c1` (racemic), the Ki on P2Y purinoceptor 14 [1] came out at 18.6 nM. This compound also returned a logD at 20 h in data set [2] of 2.4.
In the same order, the values of `O=C(O)c1cc(-c2ccc(C3(O)CC4(CNC4)C3)cc2)c2ccc(-c3ccc(C(F)(F)F)cc3)cc2c1` are 12.1 nM and 0.81.
Consider `CCOC(=O)N1C[C@H]2C[C@@H]1C[C@@H]2c1ccc(-c2cc(C(=O)OCC(=O)N(C)C)cc3cc(-c4ccc(C(F)(F)F)cc4)ccc23)cc1`, for which the result in the data set with Mus musculus [6] and in the data set with Mus musculus [7] was Active.
Regarding `CC(C)(C)OC(=O)NCCCCCCn1cc(CCCCN2CCC(c3ccc(-c4cc(C(=O)O)cc5cc(-c6ccc(C(F)(F)F)cc6)ccc45)cc3)CC2)nn1`, the Ki at P2Y purinoceptor 14 [1] turned out to be 247 nM. This compound also yielded an IC50 on P2Y purinoceptor 14 [3] of 424 nM.
In the same order, the values of `NCCCCCCn1cc(CCCCN2CCC(c3ccc(-c4cc(C(=O)O)cc5cc(-c6ccc(C(F)(F)F)cc6)ccc45)cc3)CC2)nn1` are 67.4 nM and 116 nM.
As for `O=C(O)c1cc(-c2ccc(C3(O)CCCNCCC3)cc2)c2ccc(-c3ccc(C(F)(F)F)cc3)cc2c1`, the Ki on P2Y purinoceptor 14 [1] was determined as 1030 nM.
On P2Y purinoceptor 14 [4], `O=C(O)c1cc(-c2ccc(C3=C[C@H]4CNC[C@@H]4C3)cc2)c2ccc(-c3ccc(C(F)(F)F)cc3)cc2c1` (racemic) had an IC50 of 5.57 nM. For the same compound, in data set [5], the Ratio IC50 is 0.336. Moreover, the Ki on P2Y purinoceptor 14 [1] was determined as 9.65 nM. Besides, the logD at 20 h in data set [2] turned out to be 2.2.
As to `CN(C)C(=O)COC(=O)c1cc(-c2ccc([C@]3(O)[C@@H]4CNC[C@H]3C4)cc2)c2ccc(-c3ccc(C(F)(F)F)cc3)cc2c1`, the Ki on P2Y purinoceptor 14 [1] was found to be 2800 nM. Moreover, the IC50 at P2Y purinoceptor 14 [3] amounted to 4810 nM.
Consider `COC1(c2ccc(-c3cc(C(=O)O)cc4cc(-c5ccc(C(F)(F)F)cc5)ccc34)cc2)CC2(CNC2)C1`, for which, at P2Y purinoceptor 14 [1], the Ki amounted to 27 nM. Moreover, the logD at 20 h in data set [2] stood at 1.8. On P2Y purinoceptor 14 [3], this compound registered an IC50 of 46.5 nM.
Take `O=C(O)c1cc(-c2ccc(C3CCNC3)cc2)c2ccc(-c3ccc(C(F)(F)F)cc3)cc2c1` (racemic): the logD at 20 h in [2] came out at 1.6.
Consider `CCOC(=O)N1C[C@H]2C[C@@H](C1)[C@@]2(O)c1ccc(-c2cc(C(=O)OCC(=O)N(C)C)cc3cc(-c4ccc(C(F)(F)F)cc4)ccc23)cc1`, for which the result with Mus musculus [6] and in the data set with Mus musculus [7] was Active. Also, the result in the data set on Mus musculus [8], with Mus musculus [9], in the data set with Mus musculus [10] and in the data set on Mus musculus [11] was inactive.
For the compound `O=C(O)c1cc(-c2ccc([C@@H]3[C@@H]4CNC[C@H]3C4)cc2)c2ccc(-c3ccc(C(F)(F)F)cc3)cc2c1`, the Ki at P2Y purinoceptor 14 [1] came to 305 nM. The compound also showed a logD at 20 h in data set [2] of 2.8. Moreover, the IC50 at P2Y purinoceptor 14 [3] amounted to 524 nM.
As to `O=C(O)c1cc(-c2ccc(C3CC4(CNC4)C3)cc2)c2ccc(-c3ccc(C(F)(F)F)cc3)cc2c1`, at P2Y purinoceptor 14 [1], the Ki worked out at 27.1 nM. In data set [2], this compound yielded a logD at 20 h of 1.9.
Take `CCOC(=O)N1C[C@H]2C[C@@H](C1)[C@@]2(O)c1ccc(-c2cc(C(=O)O)cc3cc(-c4ccc(C(F)(F)F)cc4)ccc23)cc1`: the Ki at P2Y purinoceptor 14 [1] worked out at 47.4 nM. For the same compound, at P2Y purinoceptor 14 [3], the IC50 is 81.6 nM.
